Source: ChEMBL document CHEMBL4000215, “A structure-guided optimization of pyrido[2,3-d]pyrimidin-7-ones as selective inhibitors of EGFRL858R/T790M mutant with improved pharmacokinetic properties” (Eur J Med Chem, 2017)

How the values were obtained:
A-431 = assay: Antiproliferative activity against human A431 cells harboring wild type EGFR after 72 hrs by SRB assay; type: cell-based; settings: A-431, 72 h
Method in brief: (§1)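 Cells were cultured in RPMI 1640 with 10% FBS and 1% penicillin-streptomycin at 37 °C in 5% CO2, and their EGFR gene was sequenced before use. They were exposed to a range of compound concentrations for 72 h, and growth was read by sulforhodamine B staining. IC50 came from non-linear regression with a sigmoidal dose-response model.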

NCI-H1975 = assay: Antiproliferative activity against human NCI-H1975 cells harboring EGFR L858R/T790M double mutant after 72 hrs by SRB assay; type: functional, cell-based; settings: NCI-H1975, 72 h; method in brief: as §1
[1] = target: Epidermal growth factor receptor (Homo sapiens, UniProt P00533); assay: Inhibition of N-terminal 6His/TEV protease cleavage site-tagged wild type human EGFR using poly (Glu,Tyr) 4:1 as substrate after 1 hr by ELISA
Epidermal growth factor receptor (Homo sapiens, UniProt P00533), sequence (P00533 whole entry, the tested form may be a part): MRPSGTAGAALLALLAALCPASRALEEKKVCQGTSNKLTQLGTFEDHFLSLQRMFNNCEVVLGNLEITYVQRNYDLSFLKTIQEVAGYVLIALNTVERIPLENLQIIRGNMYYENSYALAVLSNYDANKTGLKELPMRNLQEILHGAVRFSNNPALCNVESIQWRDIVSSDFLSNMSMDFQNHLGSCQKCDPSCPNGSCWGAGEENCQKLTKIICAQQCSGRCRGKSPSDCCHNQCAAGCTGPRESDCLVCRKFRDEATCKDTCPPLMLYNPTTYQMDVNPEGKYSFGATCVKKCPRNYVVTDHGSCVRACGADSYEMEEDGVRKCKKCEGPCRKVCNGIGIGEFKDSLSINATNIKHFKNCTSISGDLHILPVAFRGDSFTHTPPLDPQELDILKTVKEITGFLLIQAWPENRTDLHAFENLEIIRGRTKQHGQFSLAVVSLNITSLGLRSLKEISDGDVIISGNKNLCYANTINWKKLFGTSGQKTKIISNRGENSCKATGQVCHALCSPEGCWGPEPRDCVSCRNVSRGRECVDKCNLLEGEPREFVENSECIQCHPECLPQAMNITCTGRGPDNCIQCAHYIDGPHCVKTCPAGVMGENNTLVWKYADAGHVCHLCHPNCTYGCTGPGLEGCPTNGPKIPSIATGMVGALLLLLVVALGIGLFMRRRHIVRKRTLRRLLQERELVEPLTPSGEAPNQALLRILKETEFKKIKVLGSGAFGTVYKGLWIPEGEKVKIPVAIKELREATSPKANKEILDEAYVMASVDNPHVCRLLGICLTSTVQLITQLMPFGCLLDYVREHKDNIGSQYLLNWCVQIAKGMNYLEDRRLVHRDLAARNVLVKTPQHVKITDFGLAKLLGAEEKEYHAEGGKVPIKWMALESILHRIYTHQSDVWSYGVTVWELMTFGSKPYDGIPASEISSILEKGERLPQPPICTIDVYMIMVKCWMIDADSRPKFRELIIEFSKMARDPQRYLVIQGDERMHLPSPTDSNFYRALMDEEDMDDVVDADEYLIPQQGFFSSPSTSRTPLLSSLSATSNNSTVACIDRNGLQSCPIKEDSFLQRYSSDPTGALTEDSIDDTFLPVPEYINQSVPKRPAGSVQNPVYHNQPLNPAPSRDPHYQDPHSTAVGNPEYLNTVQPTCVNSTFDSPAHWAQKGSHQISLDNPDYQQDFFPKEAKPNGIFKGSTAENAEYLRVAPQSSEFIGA

[2] = target: Epidermal growth factor receptor (Homo sapiens, UniProt P00533, L858R/T790M); assay: Inhibition of N-terminal 6His/TEV protease cleavage site-tagged human EGFR L858R/T790M double mutant (696 to 1022 residues) using poly (Glu,Tyr) 4:1 as substrate after 1 hr by ELISA
Epidermal growth factor receptor (Homo sapiens, UniProt P00533, L858R/T790M), sequence (P00533 25-1210 T790M/L858R limits assumed): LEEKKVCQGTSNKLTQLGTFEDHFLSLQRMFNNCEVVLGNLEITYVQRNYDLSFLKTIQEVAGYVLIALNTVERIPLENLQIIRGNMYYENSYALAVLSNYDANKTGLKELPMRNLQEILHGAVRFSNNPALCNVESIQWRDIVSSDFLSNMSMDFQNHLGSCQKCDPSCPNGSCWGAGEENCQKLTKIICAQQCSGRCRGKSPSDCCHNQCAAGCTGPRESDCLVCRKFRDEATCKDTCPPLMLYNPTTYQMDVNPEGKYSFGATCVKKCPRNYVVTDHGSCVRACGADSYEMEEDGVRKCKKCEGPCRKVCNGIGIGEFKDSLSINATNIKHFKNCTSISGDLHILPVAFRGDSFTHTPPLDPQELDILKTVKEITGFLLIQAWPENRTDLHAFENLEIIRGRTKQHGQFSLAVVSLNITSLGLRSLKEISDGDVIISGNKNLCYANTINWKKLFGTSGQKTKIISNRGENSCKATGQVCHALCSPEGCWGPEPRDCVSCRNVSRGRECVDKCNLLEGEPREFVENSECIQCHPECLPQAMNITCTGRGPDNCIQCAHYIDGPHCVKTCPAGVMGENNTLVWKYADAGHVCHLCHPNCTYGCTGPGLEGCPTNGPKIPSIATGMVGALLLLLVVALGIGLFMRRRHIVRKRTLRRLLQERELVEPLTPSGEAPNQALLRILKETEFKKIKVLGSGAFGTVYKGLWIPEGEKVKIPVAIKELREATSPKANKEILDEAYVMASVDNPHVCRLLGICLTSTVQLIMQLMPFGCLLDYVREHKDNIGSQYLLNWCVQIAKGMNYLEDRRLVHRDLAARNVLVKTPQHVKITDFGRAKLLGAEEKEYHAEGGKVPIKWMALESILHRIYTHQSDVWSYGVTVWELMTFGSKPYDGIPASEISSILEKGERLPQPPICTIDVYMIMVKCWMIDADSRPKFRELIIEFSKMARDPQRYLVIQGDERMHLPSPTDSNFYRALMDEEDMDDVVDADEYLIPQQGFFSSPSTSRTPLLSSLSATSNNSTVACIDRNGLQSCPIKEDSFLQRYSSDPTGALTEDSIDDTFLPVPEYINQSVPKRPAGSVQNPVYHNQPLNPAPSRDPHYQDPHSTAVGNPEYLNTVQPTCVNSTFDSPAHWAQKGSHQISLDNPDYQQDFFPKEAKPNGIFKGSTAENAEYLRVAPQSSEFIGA

[3] = Tmax in Sprague-Dawley rat at 25 mg/kg administered via oral gavage by LC-MS/MS analysis; type: ADME, organism-based; settings: in vivo
Method in brief: (§2)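 Male Sprague-Dawley rats (180-300 g, n = 3 per route) were given a single dose, either 5 mg/kg iv or 25 mg/kg by oral gavage. Vehicle was 5% DMSO, 40% PEG400 and saline. Orbital sinus blood (0.2 mL) was taken into heparinized tubes at 0 min to 24 h. Plasma was stored at -80 °C and assayed by LC-MS/MS, and PK parameters were then calculated.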

[4] = (§3) Apparent clearance in Sprague-Dawley rat at 5 mg/kg, iv by LC-MS/MS analysis; type: ADME, organism-based; settings: Sprague-Dawley, in vivo, read-out: CL(app) (converted); method in brief: as §2
[5] = (§4) AUC (0 to infinity) in Sprague-Dawley rat at 5 mg/kg, iv by LC-MS/MS analysis; type: ADME, organism-based; parameters: dose 5 mg/kg, time infinity, route intravenous; settings: Sprague-Dawley, in vivo; method in brief: as §2
[6] = Cmax in Sprague-Dawley rat at 5 mg/kg, iv by LC-MS/MS analysis; type: ADME, organism-based; parameters: dose 5 mg/kg, route intravenous; settings: in vivo; method in brief: as §2
[7] = AUC (0 to infinity) in Sprague-Dawley rat at 25 mg/kg administered via oral gavage by LC-MS/MS analysis; type: ADME, organism-based; parameters: dose 25 mg/kg, route oral, time infinity; settings: in vivo; method in brief: as §2
[8] = Oral bioavailability in Sprague-Dawley rat at 25 mg/kg administered via gavage by LC-MS/MS analysis; type: ADME, organism-based; settings: in vivo; method in brief: as §2
[9] = Cmax in Sprague-Dawley rat at 25 mg/kg administered via oral gavage by LC-MS/MS analysis; type: ADME, organism-based; parameters: dose 25 mg/kg, route oral; settings: in vivo; method in brief: as §2
Rattus norvegicus [10] = assay: as §3; type: ADME, organism-based; settings: in vivo; method in brief: as §2
Rattus norvegicus [11] = assay: as §4; type: ADME, organism-based; parameters: dose 5 mg/kg, time infinity, route intravenous; settings: in vivo; method in brief: as §2

Compound	IC50 (A-431)	IC50 (NCI-H1975)	IC50 [1]	IC50 [2]	further results
C=CC(=O)Nc1cccc(-n2c(=O)cc(C)c3cnc(Nc4ccc(N5CCN(C)CC5)cc4OC)nc32)c1	1400 nM	2 nM	330 nM		
C=CC(=O)Nc1cccc(-n2c(=O)cc(C)c3cnc(Nc4nc5c(s4)CN(C)CC5)nc32)c1	2700 nM	8 nM	550 nM	2.5 nM	
C=CC(=O)Nc1cccc(-n2c(=O)cc(C)c3cnc(Nc4cnn(C5CCN(C)CC5)c4)nc32)c1	3520 nM	14 nM	166 nM	1.8 nM	
C=CC(=O)Nc1cccc(-n2c(=O)cc(C)c3cnc(Nc4ccc(N5CCN(C)CC5)cc4OC)nc32)c1.CS(=O)(=O)O					Tmax [3]: 1.56 h; clearance [4]: 190 mL/min/kg; AUC(0-inf) [5]: 450 ng·h/mL; Cmax [6]: 1370 ng/mL; AUC(0-inf) [7]: 243 ng·h/mL; bioavailability [8]: 10.8%; Cmax [9]: 83.1 ng/mL
C=CC(=O)Nc1cc(-n2c(=O)cc(C)c3cnc(Nc4ccc(N5CCN(C)CC5)cc4OC)nc32)cc(C(F)(F)F)c1.CS(=O)(=O)O					Tmax [3]: 2 h; clearance [4]: 102 mL/min/kg; AUC(0-inf) [5]: 831 ng·h/mL; Cmax [6]: 2460 ng/mL; AUC(0-inf) [7]: 671 ng·h/mL; bioavailability [8]: 16.1%; Cmax [9]: 161 ng/mL
C=CC(=O)Nc1cccc(-n2c(=O)cc(C)c3cnc(Nc4ccc(N5CC(C)N(C)C(C)C5)cc4OC)nc32)c1 (stereo not drawn)	1670 nM	4 nM			
C=CC(=O)N1CC[C@@H](n2c(=O)cc(C)c3cnc(Nc4ccc(N5CCN(C)CC5)cc4OC)nc32)C1	> 10000 nM	5200 nM			
C=CC(=O)Nc1cc(C)cc(-n2c(=O)cc(C)c3cnc(Nc4ccc(N5CCN(C)CC5)cc4OC)nc32)c1	3250 nM	6 nM	208 nM	1.8 nM	
C=CC(=O)Nc1cccc(-n2c(=O)cc(C)c3cnc(Nc4ccc(N5CCN(C)C(C)C5)cc4OC)nc32)c1.CS(=O)(=O)O (stereo not drawn)					Tmax [3]: 1.67 h; clearance [4]: 197 mL/min/kg; AUC(0-inf) [5]: 433 ng·h/mL; Cmax [6]: 1330 ng/mL; AUC(0-inf) [7]: 526 ng·h/mL; bioavailability [8]: 24.3%; Cmax [9]: 155 ng/mL
C=CC(=O)Nc1cc(-n2c(=O)cc(C)c3cnc(Nc4ccc(N5CC(C)N(C)C(C)C5)cc4OC)nc32)cc(C(F)(F)F)c1 (stereo not drawn)	1130 nM	30 nM	97 nM	3.3 nM	
C=CC(=O)Nc1cc(C(C)C)cc(-n2c(=O)cc(C)c3cnc(Nc4ccc(N5CCN(C)CC5)cc4OC)nc32)c1	1440 nM	120 nM	24 nM	2.4 nM	
C=CC(=O)Nc1cccc(-n2c(=O)cc(C)c3cnc(Nc4cnn(CCN(C)C)c4)nc32)c1	4000 nM	289 nM	445 nM	4.2 nM	
C=CC(=O)Nc1cc(-n2c(=O)cc(C)c3cnc(Nc4ccc(N5CCN(C)CC5)cc4OC)nc32)ccc1C	3620 nM	81 nM	36.9 nM	2.3 nM	
C=CC(=O)Nc1cccc(-n2c(=O)cc(C)c3cnc(Nc4ccc(N5CCN(C)CC5)nc4)nc32)c1	2380 nM	64 nM	46.8 nM	1.4 nM	
C=CC(=O)Nc1cc(F)cc(-n2c(=O)cc(C)c3cnc(Nc4ccc(N5CCN(C)CC5)cc4OC)nc32)c1	817 nM	0.1 nM	26 nM	0.8 nM	
C=CC(=O)Nc1cccc(-n2c(=O)cc(C)c3cnc(Nc4ccc(N5CCN(C)C(C)C5)cc4OC)nc32)c1 (stereo not drawn)	706 nM	18 nM	169 nM	1.2 nM	
C=CC(=O)N1CC[C@H](n2c(=O)cc(C)c3cnc(Nc4ccc(N5CCN(C)CC5)cc4OC)nc32)C1	> 10000 nM	762 nM			
C=CC(=O)Nc1cc(-n2c(=O)cc(C)c3cnc(Nc4ccc(N5CC(C)N(C)C(C)C5)cc4OC)nc32)cc(C(F)(F)F)c1.CS(=O)(=O)O (stereo not drawn)					Tmax [3]: 6 h; clearance [4]: 205 mL/min/kg; AUC(0-inf) [5]: 410 ng·h/mL; Cmax [6]: 592 ng/mL; AUC(0-inf) [7]: 89.7 ng·h/mL; bioavailability [8]: 4.38%; Cmax [9]: 17.4 ng/mL
C=CC(=O)Nc1cc(-n2c(=O)cc(C)c3cnc(Nc4ccc(N5CCN(C)C(C)C5)cc4OC)nc32)cc(C(F)(F)F)c1.CS(=O)(=O)O (stereo not drawn)					Tmax [3]: 1.67 h; CL(app) (Rattus norvegicus [10]): 37.5 mL/min/kg; AUC (Rattus norvegicus [11]): 398.48 ng·h/mL; Cmax [6]: 259 ng/mL; AUC(0-inf) [7]: 111 ng·h/mL; bioavailability [8]: 5.58%; Cmax [9]: 21.4 ng/mL
C=CC(=O)Nc1cc(Br)cc(-n2c(=O)cc(C)c3cnc(Nc4ccc(N5CCN(C)CC5)cc4OC)nc32)c1	1150 nM	4 nM	57 nM	1.8 nM	
C=CC(=O)Nc1cc(-n2c(=O)cc(C)c3cnc(Nc4ccc(N5CCN(C)CC5)cc4OC)nc32)cc(C(C)(C)C)c1	660 nM	197 nM	> 1000 nM	17.7 nM	
C=CC(=O)N1CCC(n2c(=O)cc(C)c3cnc(Nc4ccc(N5CCN(C)CC5)cc4OC)nc32)CC1	> 10000 nM	2240 nM	> 1000 nM	> 1000 nM	
C=CC(=O)Nc1cc(CC)cc(-n2c(=O)cc(C)c3cnc(Nc4ccc(N5CCN(C)CC5)cc4OC)nc32)c1	1050 nM	142 nM	472 nM	3.4 nM	
C=CC(=O)Nc1cccc(-n2c(=O)cc(C)c3cnc(Nc4ccc(N5CC(C)N(C)C(C)C5)cc4OC)nc32)c1.CS(=O)(=O)O (stereo not drawn)					Tmax [3]: 4 h; clearance [4]: 135 mL/min/kg; AUC(0-inf) [5]: 622 ng·h/mL; Cmax [6]: 772 ng/mL; AUC(0-inf) [7]: 613 ng·h/mL; bioavailability [8]: 13.3%; Cmax [9]: 64.4 ng/mL
C=CC(=O)Nc1cc(-n2c(=O)cc(C)c3cnc(Nc4ccc(N5CCN(C)C(C)C5)cc4OC)nc32)cc(C(F)(F)F)c1 (stereo not drawn)	1710 nM	12 nM	66 nM	1.6 nM	
C=CC(=O)Nc1cc(Cl)cc(-n2c(=O)cc(C)c3cnc(Nc4ccc(N5CCN(C)CC5)cc4OC)nc32)c1	1430 nM	7 nM	33.1 nM	0.6 nM	
C=CC(=O)N1CCC(Cn2c(=O)cc(C)c3cnc(Nc4ccc(N5CCN(C)CC5)cc4OC)nc32)C1 (racemic)	> 10000 nM	305 nM	> 1000 nM	63.8 nM	
C=CC(=O)Nc1cccc(Nc2nc(Nc3ccc(N4CCN(C(C)=O)CC4)cc3OC)ncc2C(F)(F)F)c1 [ROCILETINIB]	1540 nM	42 nM			
